pIC50: −log10 of the molar value.
How the values were obtained:
[1] = biological target: T1, Phospho-N-acetylmuramoyl-pentapeptide-transferase (Staphylococcus aureus, UniProt P0C1R8); experiment: Inhibition of Staphylococcus aureus MraY after 30 mins
T1 sequence (P0C1R8 whole entry): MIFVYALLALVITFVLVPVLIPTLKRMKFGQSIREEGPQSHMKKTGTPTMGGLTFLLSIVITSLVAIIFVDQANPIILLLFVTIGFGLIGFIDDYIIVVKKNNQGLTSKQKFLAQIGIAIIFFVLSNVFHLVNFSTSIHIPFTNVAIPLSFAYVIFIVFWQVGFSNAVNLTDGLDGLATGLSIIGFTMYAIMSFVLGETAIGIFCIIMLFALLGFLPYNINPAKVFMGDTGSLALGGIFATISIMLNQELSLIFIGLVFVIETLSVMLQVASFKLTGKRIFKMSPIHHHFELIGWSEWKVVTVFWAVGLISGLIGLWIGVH
How it was run: (§1)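 Started with enzyme, 30 min at 37 °C with shaking, stopped at 100 °C for 1 min. Lipid I separated from substrate by silica TLC (2-propanol/NH₄OH/water 6:3:1), spots quantified by radioactivity scanning. Residual activity relative to no-inhibitor control; IC50 from 7 inhibitor concentrations.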

[2] = test system: Staphylococcus aureus; experiment: Inhibition of Staphylococcus aureus MurG assessed as residual activity of enzyme at 2 mM after 30 mins
How it was run: (§2)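 MurG reaction in 12.5 μl: 200 mM Tris-HCl pH 7.5, 10 mM MgCl₂, 16 μM UDP-[¹⁴C]GlcNAc, 16 μM lipid I analog, 30% (v/v) DMSO (final) plus MurG. Run 30 min at 37 °C, stopped by 3 min boiling, lyophilized, redissolved in 2-propanol/NH₄OH/water (6:3:1). Lipid II resolved by silica TLC in the same solvent and counted by radioactivity scanning. Residual activity versus no-inhibitor control; IC50 from 7 concentrations.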

[3] = biological target: T2, Phospho-N-acetylmuramoyl-pentapeptide-transferase (Staphylococcus aureus) (UniProt P0C1R8); experiment: Inhibition of Staphylococcus aureus MraY assessed as residual activity of enzyme at 1 mM after 30 mins; how it was run: as §1
T2 sequence (whole entry): T1 sequence (P0C1R8 whole entry)

[4] = Inhibition of Staphylococcus aureus MurG after 30 mins; how it was run: as §2
[5] = biological target: T2, Phospho-N-acetylmuramoyl-pentapeptide-transferase (Staphylococcus aureus); experiment: Inhibition of Staphylococcus aureus MraY assessed as residual activity of enzyme at 2 mM after 30 mins; conditions: 1 mM, in the assay text read “at 1 mM” for “at 2 mM”; how it was run: as §1
[6] = test system: Staphylococcus aureus; experiment: Inhibition of Staphylococcus aureus MurG assessed as residual activity of enzyme at 1 mM after 30 mins; how it was run: as §2

| SMILES | pIC50 [1] | Activity [2] | pIC50 [4] | also measured |
| --- | --- | --- | --- | --- |
| CCCCCCCCCCCCCCCC(=O)O[C@H]1CN(C)[C@@H](CO[C@@H]2O[C@H](CN)[C@@H](O)[C@H]2O)C(=O)N[C@@H]1CO |  | 100% |  | Activity [3]: 75% |
| CC(C)(C)[Si](OC[C@H]1NC(=O)[C@H](COCc2ccccc2)N(CCCCCn2ccc(=O)[nH]c2=O)C[C@@H]1O)(c1ccccc1)c1ccccc1 | 2.80 |  |  | Activity [6]: 100% |
| CCCCCCCCCCCCCCCC(=O)O[C@H]1CN(CCCCCn2ccc(=O)[nH]c2=O)[C@@H](COCc2ccccc2)C(=O)N[C@@H]1CO[Si](c1ccccc1)(c1ccccc1)C(C)(C)C | 2.85 | 100% |  |  |
| CCCCCCCCCCCCCCCC(=O)O[C@H]1CN(CCCCCn2ccc(=O)[nH]c2=O)[C@@H](CO[C@@H]2O[C@H](CN)[C@@H](O)[C@H]2O)C(=O)N[C@@H]1CO[Si](c1ccccc1)(c1ccccc1)C(C)(C)C | 3.92 |  | 3.73 |  |
| CCCCCCCCCCCCCCCC(=O)O[C@H]1CN(CCCCCn2ccc(=O)[nH]c2=O)[C@@H](CO[C@@H]2O[C@H](CN)[C@H]3OC(CC)(CC)O[C@@H]23)C(=O)N[C@@H]1CO[Si](c1ccccc1)(c1ccccc1)C(C)(C)C | 3.21 |  | 3.96 |  |
| CCCCCCCCCCCCCCCC(=O)O[C@H]1CN(CCCCCn2ccc(=O)[nH]c2=O)[C@@H](CO)C(=O)N[C@@H]1CO | 3.57 | 100% |  |  |
| CCCCCCCCCCCCCCCC(=O)O[C@H]1CN(CCCCCn2ccc(=O)[nH]c2=O)[C@@H](CO[C@@H]2O[C@H](CN=[N+]=[N-])[C@H]3OC(CC)(CC)O[C@@H]23)C(=O)N[C@@H]1CO[C@@H]1O[C@H](CN=[N+]=[N-])[C@H]2OC(CC)(CC)O[C@@H]12 | 3.38 | 87% |  |  |
| CCCCCCCCCCCCCCCC(=O)O[C@H]1CN(CCCCCn2ccc(=O)[nH]c2=O)[C@@H](CO[C@@H]2O[C@H](CN)[C@@H](O)[C@H]2O)C(=O)N[C@@H]1CO[C@@H]1O[C@H](CN)[C@@H](O)[C@H]1O | 2.55 |  | 3.89 |  |

Continued, in another order:

| pIC50 [1] | Activity [2] | pIC50 [4] | SMILES | also measured |
| --- | --- | --- | --- | --- |
| 3.00 |  |  | CCCCCCCCCCCCCCCC(=O)O[C@H]1CN(C)[C@@H](CO[C@@H]2O[C@H](CN)[C@H]3OC(CC)(CC)O[C@@H]23)C(=O)N[C@@H]1CO[Si](c1ccccc1)(c1ccccc1)C(C)(C)C |  |
|  |  | 3.82 | CCCCCCCCCCCCCCCC(=O)O[C@H]1CN(C)[C@@H](CO[C@@H]2O[C@H](CN)[C@@H](O)[C@H]2O)C(=O)N[C@@H]1CO[Si](c1ccccc1)(c1ccccc1)C(C)(C)C | Activity [5]: 66% |
| 2.76 |  |  | CCCCCCCCCCCCCCCC(=O)O[C@H]1CN(C)[C@@H](CO)C(=O)N[C@@H]1CO |  |
| 3.66 |  | 3.28 | CCCCCCCCCCCCCCCC(=O)O[C@H]1CN(CCCCCn2ccc(=O)[nH]c2=O)[C@@H](CO[C@@H]2O[C@H](CN)[C@@H](O)[C@H]2O)C(=O)N[C@@H]1CO |  |
| 3.72 | 100% |  | CCCCCCCCCCCCCCCC(=O)O[C@H]1CN(CCCCCn2ccc(=O)[nH]c2=O)[C@@H](CO[C@@H]2O[C@H](CN=[N+]=[N-])[C@H]3OC(CC)(CC)O[C@@H]23)C(=O)N[C@@H]1CO[Si](c1ccccc1)(c1ccccc1)C(C)(C)C |  |
| 3.42 | 66% |  | CCCCCCCCCCCCCCCC(=O)O[C@H]1CN(CCCCCn2ccc(=O)[nH]c2=O)[C@@H](CO)C(=O)N[C@@H]1CO[Si](c1ccccc1)(c1ccccc1)C(C)(C)C |  |
| 3.51 |  | 4.00 | CCCCCCCCCCCCCCCC(=O)O[C@H]1CN(CCCCCn2ccc(=O)[nH]c2=O)[C@@H](CO[C@@H]2O[C@H](CN)[C@H]3OC(CC)(CC)O[C@@H]23)C(=O)N[C@@H]1CO[C@@H]1O[C@H](CN)[C@H]2OC(CC)(CC)O[C@@H]12 |  |

Reference: ChEMBL document CHEMBL1770048, “Synthesis and biological evaluation of a diazepanone-based library of liposidomycins analogs as MraY inhibitors” (Eur J Med Chem, 2011)
